Assay results reported in ChEMBL document CHEMBL1134464, “Synthesis, antimalarial activity, biomimetic iron(II) chemistry, and in vivo metabolism of novel, potent C-10-phenoxy derivatives of dihydroartemisinin” (J Med Chem, 2001).

Key:
Plasmodium falciparum [1] = assay: In vitro antimalarial activity against chloroquine-sensitive Plasmodium falciparum HB3; type: functional, organism-based
Summary of the method: (§1)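 48-h [3H]hypoxanthine incorporation assay on P. falciparum cultured in human erythrocytes in RPMI 1640 with 25 mM HEPES, 32 mM NaHCO3 and 10% human serum, gassed 3% O2/4% CO2/93% N2. Assay at 2% parasitemia and 0.5% hematocrit, with DMSO stocks diluted in medium, run in triplicate. 0.5 μCi hypoxanthine added after 24 h at 37 °C, then 24 h more. IC50 interpolated from probit of log dose–response.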

Plasmodium falciparum [2] = assay: In vitro antimalarial activity against chloroquine-resistant Plasmodium falciparum K1; type: functional, organism-based; summary of the method: as §1
Mus musculus [3] = assay: In vivo antimalarial activity against Plasmodium berghei; type: functional
Plasmodium yoelii = assay: In vivo antimalarial activity against Plasmodium yoelii when administered subcutaneously; details: Mus musculus, sc
Mus musculus [4] = assay: In vivo antimalarial activity against Plasmodium yoelii when administered subcutaneously; type: functional; details: sc
Mus musculus [5] = assay: In vivo antimalarial activity against Plasmodium berghei when administered perorally; type: functional; details: po
Plasmodium berghei = assay: In vivo antimalarial activity against Plasmodium berghei

Compound | IC50 (Plasmodium falciparum [1]) [nM] | IC50 (Plasmodium falciparum [2]) [nM] | also measured
C[C@H]1[C@H](Oc2ccccc2)O[C@@H]2OC3(C)CC[C@H]4[C@H](C)CC[C@@H]1[C@@]24OO3 (single isomer, unassigned) | 2.61 | 2.97 | 
C[C@H]1[C@@H](Oc2ccccc2)O[C@@H]2OC3(C)CC[C@H]4[C@H](C)CC[C@@H]1[C@@]24OO3 (single isomer, unassigned) | 3.24 | 3.66 | ED50 (Mus musculus [3]): 3.09 mg/kg
Cc1ccc(O[C@H]2O[C@@H]3OC4(C)CC[C@H]5[C@H](C)CC[C@@H]([C@H]2C)[C@@]35OO4)cc1 (single isomer, unassigned) | 3.24 | 3.92 | 
COc1ccc(O[C@@H]2O[C@@H]3OC4(C)CC[C@H]5[C@H](C)CC[C@@H]([C@H]2C)[C@@]35OO4)cc1 (single isomer, unassigned) | 3.32 | 3.86 | 
Cc1ccc(O[C@@H]2O[C@@H]3OC4(C)CC[C@H]5[C@H](C)CC[C@@H]([C@H]2C)[C@@]35OO4)cc1 (single isomer, unassigned) | 2.87 | 3.18 | 
C[C@H]1[C@@H](Oc2ccc(C(F)(F)F)cc2)O[C@@H]2OC3(C)CC[C@H]4[C@H](C)CC[C@@H]1[C@@]24OO3 (single isomer, unassigned) | 3.9 | 5.29 | ED50 (Plasmodium yoelii): 2.2 mg/kg; ED50 (Mus musculus [3]): 2.12 mg/kg; ED90 (Mus musculus [4]): 3.1 mg/kg; ED50 (Mus musculus [5]): 2.7 mg/kg; ED90 (Mus musculus [5]): 5.4 mg/kg
C[C@H]1[C@H](Oc2ccc(C(F)(F)F)cc2)O[C@@H]2OC3(C)CC[C@H]4[C@H](C)CC[C@@H]1[C@@]24OO3 (single isomer, unassigned) | 3.42 | 4.62 | 
C[C@H]1[C@H](Oc2ccc(F)cc2)O[C@@H]2OC3(C)CC[C@H]4[C@H](C)CC[C@@H]1[C@@]24OO3 (single isomer, unassigned) | 4.04 | 5.7 | 
COc1ccc(O[C@H]2O[C@@H]3OC4(C)CC[C@H]5[C@H](C)CC[C@@H]([C@H]2C)[C@@]35OO4)cc1 (single isomer, unassigned) |  | 4.58 | 
C[C@H]1[C@@H](Oc2ccc(F)cc2)O[C@@H]2OC3(C)CC[C@H]4[C@H](C)CC[C@@H]1[C@@]24OO3 (single isomer, unassigned) | 2.88 | 4.58 | 
CO[C@H]1O[C@@H]2O[C@@]3(C)CC[C@H]4[C@H](C)CC[C@@H]([C@H]1C)[C@@]24OO3 [ARTEMETHER] | 3.42 | 4.55 | ED50 (Mus musculus [3]): 6.02 mg/kg
C[C@@H]1CC[C@H]2[C@@H](C)C(=O)O[C@@H]3O[C@@]4(C)CC[C@@H]1[C@]32OO4 [ARTEMISININ] | 9.67 | 11.2 | 
C[C@H]1[C@@H](O)O[C@@H]2O[C@@]3(C)CC[C@H]4[C@H](C)CC[C@@H]1[C@@]24OO3 [ARTENIMOL] |  |  | ED50 (Plasmodium berghei): 1.95 mg/kg
C[C@H]1[C@H](OC(=O)CCC(=O)[O-])O[C@@H]2O[C@@]3(C)CC[C@H]4[C@H](C)CC[C@@H]1[C@@]24OO3.[Na+] [SODIUM ARESUNATE] |  |  | ED50 (Plasmodium yoelii): 3.6 mg/kg; ED90 (Mus musculus [4]): 13.5 mg/kg; ED50 (Mus musculus [5]): 4 mg/kg; ED90 (Mus musculus [5]): 13 mg/kg
